Results published in ChEMBL document CHEMBL4038313, “Expanding the Antiviral Spectrum of 3-Fluoro-2-(phosphonomethoxy)propyl Acyclic Nucleoside Phosphonates: Diamyl Aspartate Amidate Prodrugs” (J Med Chem, 2017).

Tests used:
[1] = tested on: Human immunodeficiency virus 1; test: Antiviral activity against CXCR4-tropic HIV-1 NL4-3 infected in human TZM-bl cells assessed as inhibition of virus-induced cytopathic effect preincubated with cells for 30 mins followed by viral infection measured after 48 hrs in presence of p-24 HIV-1 Ag by luciferase reporter gene assay; assay type: functional, cell-based; details: Human immunodeficiency virus 1, NL4-3, TZM-bl
Summary of the method: (§1)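 TZM-bl cells, 1 × 10^4 per well in DMEM with 10% FBS and 10 mM […], incubated 30 min at 37 °C with compound. Then HIV-1 NL4.3 (X4) or BaL (R5) added at 100 pg p24 Ag per well. After 48 h, cells lysed with luciferase substrate. Tat-induced luminescence read after 10 min dark incubation as a measure of replication.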

[2] = tested on: Human immunodeficiency virus 1; test: Antiviral activity against CCR5 tropic HIV1 BaL infected in human TZM-bl cells assessed as inhibition of virus-induced cytopathic effect preincubated with cells for 30 mins followed by viral infection measured after 48 hrs in presence of p-24 HIV-1 Ag by luciferase reporter gene assay; assay type: functional, cell-based; details: Human immunodeficiency virus 1, BaL; summary of the method: as §1
[3] = Cytotoxicity against human TZM-bl cells assessed as cell viability by tetrazolium dye assay; assay type: cell-based
[4] = Selectivity index, ratio of CC50 for human TZM-bl cells to EC50 for CXCR4-tropic HIV-1 NL4-3 infected in human TZM-bl cells; assay type: toxicity, cell-based; details: read-out: Ratio CC50/EC50
[5] = Selectivity index, ratio of CC50 for human TZM-bl cells to EC50 for CCR5 tropic HIV1 BaL infected in human TZM-bl cells; assay type: toxicity, cell-based; details: read-out: Ratio CC50/EC50
Hepatitis B virus = test: Antiviral activity against HBV ayw1 infected in human HepG2(2.2.15) cells assessed as reduction in viral replication by measuring extracellular viral DNA copy number after 6 days by real-time qPCR method; assay type: functional, cell-based; details: ayw1, HepG2 2.2.15, 144 h
Summary of the method: (§2)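 HepG2.2.15 cells (two copies of HBV ayw1 genome), 1.5 × 10^4/well in DMEM with 2% FBS and 380 μg/mL G418. After 16–24 h, compound added in triplicate, medium with compound renewed at day 3. Supernatant collected at day 6, Pronase-treated, and extracellular HBV DNA measured by TaqMan qPCR (precore/core) against an HBV DNA standard curve. EC50/EC90 derived; CC50 by MTS uptake.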

[6] = Cytotoxicity against human HepG2.2.15 cells assessed as cell viability by tetrazolium dye uptake assay; assay type: cell-based, HepG2 2.2.15
Summary of the method: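 HepG2.2.15 cells (two integrated copies of HBV ayw1 genome) were seeded at 1.5 × 10^4 cells/well in DMEM with 2% FBS, 380 μg/mL G418, glutamine, antibiotics and nonessential amino acids. After 16−24 h, medium with various compound concentrations was added in triplicate and renewed on day 3. After 6 days of treatment, viability was read by MTS uptake and CC50 was calculated.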

[7] = Selectivity index, ratio of CC50 for HepG2.2.15 cells to EC50 for HBV ayw1 infected in human HepG2(2.2.15) cells assessed as reduction in viral replication by measuring extracellular viral DNA copy; summary of the method: as §2
Human betaherpesvirus 5 [8] = test: Antiviral activity against Human cytomegalovirus AD169 infected in HEL cells assessed as inhibition of virus-induced cytopathic effect; assay type: functional, cell-based; details: Human betaherpesvirus 5, AD169, HEL
Summary of the method: (§3)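 HEL fibroblast monolayers inoculated with 100 CCID50 HCMV (AD-169, Davis) or 20 PFU VZV (TK+ Oka, TK− 07-1). Adsorbed 1–2 h, inoculum removed, then incubated with compound dilutions. HCMV cytopathicity or VZV plaques scored once untreated infected controls reached completion. EC50 is 50% reduction. SI is CC50/EC50, and the potency ratio is the ratio of EC50s.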

Human betaherpesvirus 5 [9] = test: Antiviral activity against HCMV Davis strain infected in HEL cells assessed as inhibition of virus-induced cytopathic effect; assay type: functional, cell-based; details: Human betaherpesvirus 5, Davis; summary of the method: as §3
Human alphaherpesvirus 3 [10] = test: Antiviral activity against thymidine kinase expressing Varicella-Zoster virus Oka strain assessed as inhibition of plaque formation; assay type: functional; details: Human alphaherpesvirus 3, strain Oka vaccine; summary of the method: as §3
Human alphaherpesvirus 3 [11] = test: Antiviral activity against thymidine kinase deficient Varicella-Zoster virus 07-1 infected in HEL cells assessed as inhibition of plaque formation; assay type: functional, cell-based; details: Human alphaherpesvirus 3, 07-1, HEL; summary of the method: as §3
[12] = Cytotoxic activity against HEL cells assessed as alteration of cell morphology after 3 days by microscopic method; assay type: cell-based; details: human
Summary of the method: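 HEL cells with compound; MCC is the lowest concentration giving microscopically detectable alteration of cell morphology.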

[13] = Stability of the compound in buffer of pH 1 at 2 mg after 6 hrs by 31P NMR spectroscopy; assay type: physicochemical; details: pH 1, 6 h
Summary of the method: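 2.0 mg compound in 0.2 mL acetone-d6 plus 0.3 mL pH 1 buffer (equal parts 0.2 M HCl and 0.2 M KCl). In situ 31P NMR (202 MHz) at 37 °C, spectra every 30 min over 14 h.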

[14] = Stability of the compound in phosphate buffer of pH 8 at 1 mg after 2 hrs by 31P NMR spectroscopy; assay type: physicochemical; details: pH 8, 2 h
Summary of the method: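 1 mg compound in 0.2 mL acetone-d6 plus 0.3 mL pH 8 buffer (0.1 M Na2HPO4 adjusted with 0.1 M HCl). In situ 31P NMR (202 MHz) at 37 °C, spectra every 30 min over 14 h.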

CCCCCOC(=O)C[C@H](NP(=O)(CO[C@H](CF)Cn1cc(C)c(=O)[nH]c1=O)Oc1ccccc1)C(=O)OCCCCC (stereo partly specified)
EC50 [1]: > 43.4 µM | EC50 [2]: > 43.4 µM | CC50 [3]: 43.4 µM | selectivity ratio [4]: < 1 | selectivity ratio [5]: < 1 | EC50 (Hepatitis B virus): 42.4 µM | EC90 (Hepatitis B virus): > 100 µM | CC50 [6]: 33.5 µM | Ratio CC50/EC50 [7]: <1 | EC50 (Human betaherpesvirus 5 [8]): > 31.9 µM | EC50 (Human betaherpesvirus 5 [9]): > 31.9 µM | EC50 (Human alphaherpesvirus 3 [10]): 19.7 µM | EC50 (Human alphaherpesvirus 3 [11]): 23.1 µM | MCC at 72 h [12]: 159 µM | Stability [13]: Unstable | Stability [14]: Unstable
